Screening data as filed in PubChem.
NR2E3 ag-1 = inhibitors of NR2E3-RetCOR corepressor binding, primary screen, NR2E3 agonist project, biochemical, TR-FRET, GST-NR2E3, biotin-RetCOR; Photoreceptor-specific nuclear receptor (Homo sapiens), Q9Y5X4; 1536-well; inhibition of corepressor binding, % at 4.78 µM; 0.12% of 320,000 active;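 active means percent inhibition above the cutoff of mean plus 3 SD of all tested compounds, set per screening campaign, cut at about 20% in these data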
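Material – GST-tagged NR2E3 plus biotinylated RetCOR corepressor · Quantity – NR2E3 fusion 1.35 nM · Times – 5 h incubation at 4 °C · Medium – pH 7.5 Tris-based buffer · Technique – TR-FRET, Eu(K)-anti-GST donor, streptavidin-D2 acceptor, ex 340, em 617/671 nm · Benchmarks – high control biotin, low control 0.6% DMSO · Format – 1536-well plates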
NR2F2 inh = NR2F2 transcriptional activity inhibitors, primary screen, cell-based, luciferase reporter, HEK293T, luminescence | 0.7% of 370,000 active | HEK293T NGFI-A luciferase reporter | COUP transcription factor 2 (Homo sapiens), P24468 | inhibition, % at 8.6 µM;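 active means inhibition above a per-plate cutoff, mean inhibition of test wells between control levels plus 3 SD, cut at about 38% in these data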;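 further: cells cotransfected with COUP-TFII expression vector driving the NGFI-A reporter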
Target sequence (P24468 whole entry, looked up): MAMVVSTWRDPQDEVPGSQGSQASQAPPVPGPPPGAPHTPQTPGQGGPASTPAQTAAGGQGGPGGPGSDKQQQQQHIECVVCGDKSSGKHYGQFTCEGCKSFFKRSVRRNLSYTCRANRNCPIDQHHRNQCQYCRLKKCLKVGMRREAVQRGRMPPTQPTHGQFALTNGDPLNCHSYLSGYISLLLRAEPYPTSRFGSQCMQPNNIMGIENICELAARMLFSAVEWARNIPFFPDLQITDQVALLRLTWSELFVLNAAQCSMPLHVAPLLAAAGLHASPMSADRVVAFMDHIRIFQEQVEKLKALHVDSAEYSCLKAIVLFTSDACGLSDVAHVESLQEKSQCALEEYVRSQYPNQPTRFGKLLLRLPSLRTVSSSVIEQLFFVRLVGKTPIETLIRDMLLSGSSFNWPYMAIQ
GalR3 antagonist = GalR3 antagonists in HEK293 cells, primary screen, cell-based, fluorescence readout; Galanin receptor type 3 (Homo sapiens), O60755; inhibition, % at 3 µM; HEK293 GalR3-CNG cAMP membrane potential fluorescence; galR3 body fused to GalR1 C-terminus; 0.44% of 360,000 active;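 active means inhibition above the screen-wide average plus 3 SD, cut at about 13% in these data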;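 further: forskolin and galanin both at EC90 stimulate the cells; cAMP rise reported by CNG channel membrane potential dye signal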
Target sequence (O60755 1-299 limits assumed): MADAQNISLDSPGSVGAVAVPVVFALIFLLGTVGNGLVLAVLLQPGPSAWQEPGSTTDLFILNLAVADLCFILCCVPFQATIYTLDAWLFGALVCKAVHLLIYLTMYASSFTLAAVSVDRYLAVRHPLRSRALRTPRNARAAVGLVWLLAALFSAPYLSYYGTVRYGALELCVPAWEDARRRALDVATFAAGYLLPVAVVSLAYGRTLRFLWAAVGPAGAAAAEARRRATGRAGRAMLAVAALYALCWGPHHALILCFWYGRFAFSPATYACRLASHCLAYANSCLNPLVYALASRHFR
CHT inh = inhibitors of human choline transporter CHT; CHT-expressing cells, membrane potential dye, choline response; stronger effect = lower value; B-score at 10 µM; 0.86% of 310,000 active;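 active means B-score over 3 SD under the library average, and starting fluorescence ratio not unusually high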;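 further: choline stimulus applied at its EC90 after an EC20 pre-addition; B-score computed on integrated fluorescence ratio after choline addition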
NR2E3 ag-2 = NR2E3 agonists in two-hybrid cells, primary screen, cell-based, luminescence, CHO-S, Gal4-NCOR/VP16-NR2E3. inhibition of corepressor binding, % at 3.98 µM. AID 602229, 2012. 0.35% of 360,000 active. luciferase. Photoreceptor-specific nuclear receptor (Homo sapiens), Q9Y5X4;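 active means inhibition above the mean of all tested compounds plus 3 SD, cut at about 70% in these data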;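 further: higher means lower luciferase signal from less NR2E3 corepressor binding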
CHT allo act = CHT positive allosteric modulators, primary screen, cell-based, membrane potential dye, choline EC20; High affinity choline transporter 1 (Homo sapiens), Q9GZV3; CHT-expressing cells; stronger effect = higher value; LV-AA mutant CHT in HEK293 cells; B-score at 10 µM; 0.49% of 310,000 active; AID 488977, 2010;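 active means initial fluorescence not abnormally high and integrated response B-score, plate-corrected, over 3 SD above library mean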
NR2E3 ag confirm = NR2E3 agonist confirmation in cells, cell-based, luminescence, CHO-S two-hybrid. CHO-S mammalian two-hybrid NR2E3-NCOR, luciferase luminescence. 51% of 2,300 active. inhibition, % at 3.98 µM. shares compounds with NR2E3 ag-2;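 active means average inhibition above a cutoff equal to the mean inhibition of all tested compounds plus one SD, cut at about 70% in these data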
VP16 counter = GAL4-VP16 reporter modulators, confirmation, counter-screen for NR2E3 agonist project, cell-based, luminescence, CHO-S, high throughput | shares compounds with NR2E3 ag-2 | CHO-S GAL4-VP16 luciferase reporter | inhibition, % at 3.98 µM | 29% of 2,300 active | AID 624379, 2012;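 active means mean inhibition above a cutoff equal to the average over all tested compounds plus one standard deviation, cut at about 70% in these data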;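 further: luciferase from a UAS reporter driven by GAL4-VP16 transactivation; higher means less reporter light so more repression of VP16 activity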
GalR3 conf = GalR3 antagonist hit confirmation, cell-based, fluorescence, triplicate | 59% of 1,600 active | inhibition, % at 3 µM | shares compounds with GalR3 antagonist | HEK293 GalR3 CNG cAMP biosensor, membrane potential fluorescence; galR3 fused to GalR1 carboxy tail; challenged with forskolin and galanin at EC90 | AID 652245, 2013;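 active means inhibition above the primary screen's cutoff, the mean inhibition of all screened compounds plus 3 SD, cut at about 13% in these data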
CNG parental = nonspecific cAMP agonists in parental HEK-CNG cells, counter-screen for GalR3 antagonist project, cell-based, fluorescence, high throughput; shares compounds with GalR3 antagonist; HEK293-CNG parental cells, cAMP membrane potential fluorescence; normalised: DMSO wells 0%, forskolin wells 100%; activation, % at 3 µM; 10% of 1,600 active; AID 652268, 2013; in the data active means activation above about 1.3%
VP16 Luc counter = Gal4-VP16 luciferase reporter inhibitors, counter-screen for COUP-TFII antagonist project, cell-based, luminescence, HEK293. shares compounds with NR2F2 inh. inhibition, % at 8.5 µM. 25% of 2,500 active. AID 687007, 2013; in the data active means inhibition above about 13%
COUP-TFII conf = NR2F2 transcriptional activity inhibitors, confirmation, cell-based, luciferase reporter, HEK293, triplicate; shares compounds with NR2F2 inh; HEK293 NGFI-A luciferase reporter, luminescence; inhibition, % at 8.5 µM; 45% of 2,500 active; AID 687008, 2013;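 active means mean inhibition over three repeats above a set limit taken from the earlier primary screen, cut at about 38% in these data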
Hits are given with their value. Compounds with a hit are over-represented: about 2.3% of the library has one in this group of screens.

What do the screens show for `O=S(=O)(Nc1cccnc1Cl)c1ccc(-c2ccccc2)cc1`?
NR2E3 ag-1: inactive; NR2F2 inh: inactive; GalR3 antagonist: inactive; CHT inh: inactive; NR2E3 ag-2: inactive; CHT allo act: inactive; NR2E3 ag confirm: inactive; VP16 counter: inactive

What do the screens show for `Cc1ccc(-n2c(SCc3cccc(F)c3)nc3sc4c(c3c2=O)CCCC4)cc1`?
NR2F2 inh: inactive

What do the screens show for `CCOC(=O)CSC1=C(C#N)C(c2ccc(Cl)cc2)CC(=O)N1` (stereo not given)?
NR2E3 ag-1: inactive; NR2F2 inh: inactive; GalR3 antagonist: inactive; CHT inh: inactive; NR2E3 ag-2: inactive; CHT allo act: inactive

What do the screens show for `Cc1cc(NC(=O)Cc2ccccc2)c2ccccc2n1`?
NR2E3 ag-1: inactive; NR2F2 inh: 58; GalR3 antagonist: 13; CHT inh: inactive; NR2E3 ag-2: inactive; CHT allo act: inactive; NR2E3 ag confirm: 87; VP16 counter: inactive; GalR3 conf: 65; CNG parental: inactive; VP16 Luc counter: inactive; COUP-TFII conf: 39

Results for O=C(NCCCN1CCOCC1)c1cc(-c2ccccc2)nc2ccccc12 ?
NR2E3 ag-1: inactive; NR2F2 inh: inactive; GalR3 antagonist: inactive; CHT inh: inactive; NR2E3 ag-2: inactive; CHT allo act: inactive

How did COCCNC(=O)C1Nc2ccc(C(F)(F)F)cc2C2C=CCC12 (stereo not given) do in these assays?
NR2E3 ag-1: inactive; NR2F2 inh: inactive; GalR3 antagonist: inactive; CHT inh: inactive; NR2E3 ag-2: inactive; CHT allo act: inactive

Results for Cc1ccccc1-c1cc(C(=O)Nc2sc(C(=O)OC(C)C)c(C)c2C#N)c2ccccc2n1 ?
NR2E3 ag-1: inactive; NR2F2 inh: inactive; GalR3 antagonist: 71; CHT inh: inactive; NR2E3 ag-2: 92; CHT allo act: inactive; NR2E3 ag confirm: 100; VP16 counter: 88; GalR3 conf: 100; CNG parental: inactive

Results for C=CCc1cc(C(=O)N2CCCCC2)ccc1O ?
NR2E3 ag-1: inactive; NR2F2 inh: inactive; GalR3 antagonist: inactive; CHT inh: inactive; NR2E3 ag-2: inactive; CHT allo act: inactive

Results for CCN(CC)C(=O)c1oc2ccc(S(=O)(=O)N3CC(C)CC(C)C3)cc2c1C (stereo not given) ?
NR2E3 ag-1: inactive; NR2F2 inh: 51; GalR3 antagonist: inactive; CHT inh: inactive; NR2E3 ag-2: 93; CHT allo act: inactive; NR2E3 ag confirm: 91; VP16 counter: 72; VP16 Luc counter: inactive; COUP-TFII conf: 49

Results for CC1=C(C(=O)NC2CCCc3c2cnn3-c2cccc(C)c2C)OCCO1 (stereo not given) ?
NR2E3 ag-1: inactive; NR2F2 inh: 56; GalR3 antagonist: inactive; CHT inh: inactive; NR2E3 ag-2: 80; CHT allo act: inactive; NR2E3 ag confirm: 73; VP16 counter: inactive; VP16 Luc counter: inactive; COUP-TFII conf: 45

How did Cc1ccc(C)c(N2CCN(S(=O)(=O)c3csc(C(N)=O)c3)CC2)c1 do in these assays?
NR2E3 ag-1: inactive; NR2F2 inh: inactive; GalR3 antagonist: inactive; CHT inh: inactive; NR2E3 ag-2: inactive; CHT allo act: inactive; NR2E3 ag confirm: inactive; VP16 counter: inactive

Results for COCC1CCN(C(=O)c2cc(COc3cccc4cnccc34)on2)CC1 ?
NR2E3 ag-1: inactive; NR2F2 inh: 53; GalR3 antagonist: inactive; CHT inh: inactive; NR2E3 ag-2: 90; CHT allo act: inactive; NR2E3 ag confirm: 72; VP16 counter: inactive; VP16 Luc counter: inactive; COUP-TFII conf: inactive

Results for O=C(Nc1ccccc1)N1CCN(CCc2ccccc2)CC1 ?
NR2E3 ag-1: inactive; NR2F2 inh: inactive; GalR3 antagonist: inactive; CHT inh: inactive; NR2E3 ag-2: inactive; CHT allo act: inactive

Results for COP(=O)(O)C(C)NC(=O)OCc1ccccc1 (stereo not given) ?
NR2F2 inh: inactive

What do the screens show for `CC(=O)CC[C@H]1CC[C@]2(CCCN(S(=O)(=O)c3ccccc3)C2)O1`?
NR2F2 inh: inactive

How did Cc1cc(C(=O)COC(=O)c2ccccc2Br)c(C)n1CC1CCCO1 (stereo not given) do in these assays?
NR2E3 ag-1: inactive; NR2F2 inh: 90; GalR3 antagonist: inactive; CHT inh: inactive; NR2E3 ag-2: 89; CHT allo act: inactive; NR2E3 ag confirm: 81; VP16 counter: 71; VP16 Luc counter: 85; COUP-TFII conf: 101

How did COC(=O)C[C@H]1CC[C@H]2[C@H](COc3ccc(NC(=O)Nc4ccccc4F)cc3C(=O)N2C)O1 do in these assays?
NR2F2 inh: inactive

What do the screens show for `O=C(c1cc(COc2cccc3cnccc23)on1)N1CCCC(CCCO)C1` (stereo not given)?
NR2E3 ag-1: inactive; NR2F2 inh: 71; GalR3 antagonist: 97; CHT inh: inactive; NR2E3 ag-2: 110; CHT allo act: inactive; NR2E3 ag confirm: 99; VP16 counter: 93; GalR3 conf: 104; CNG parental: inactive; VP16 Luc counter: inactive; COUP-TFII conf: 76
